In test [1] the target is T1, Protein deacetylase HDAC6 (Homo sapiens, UniProt Q9UBN7).
T1 sequence (Q9UBN7 whole entry): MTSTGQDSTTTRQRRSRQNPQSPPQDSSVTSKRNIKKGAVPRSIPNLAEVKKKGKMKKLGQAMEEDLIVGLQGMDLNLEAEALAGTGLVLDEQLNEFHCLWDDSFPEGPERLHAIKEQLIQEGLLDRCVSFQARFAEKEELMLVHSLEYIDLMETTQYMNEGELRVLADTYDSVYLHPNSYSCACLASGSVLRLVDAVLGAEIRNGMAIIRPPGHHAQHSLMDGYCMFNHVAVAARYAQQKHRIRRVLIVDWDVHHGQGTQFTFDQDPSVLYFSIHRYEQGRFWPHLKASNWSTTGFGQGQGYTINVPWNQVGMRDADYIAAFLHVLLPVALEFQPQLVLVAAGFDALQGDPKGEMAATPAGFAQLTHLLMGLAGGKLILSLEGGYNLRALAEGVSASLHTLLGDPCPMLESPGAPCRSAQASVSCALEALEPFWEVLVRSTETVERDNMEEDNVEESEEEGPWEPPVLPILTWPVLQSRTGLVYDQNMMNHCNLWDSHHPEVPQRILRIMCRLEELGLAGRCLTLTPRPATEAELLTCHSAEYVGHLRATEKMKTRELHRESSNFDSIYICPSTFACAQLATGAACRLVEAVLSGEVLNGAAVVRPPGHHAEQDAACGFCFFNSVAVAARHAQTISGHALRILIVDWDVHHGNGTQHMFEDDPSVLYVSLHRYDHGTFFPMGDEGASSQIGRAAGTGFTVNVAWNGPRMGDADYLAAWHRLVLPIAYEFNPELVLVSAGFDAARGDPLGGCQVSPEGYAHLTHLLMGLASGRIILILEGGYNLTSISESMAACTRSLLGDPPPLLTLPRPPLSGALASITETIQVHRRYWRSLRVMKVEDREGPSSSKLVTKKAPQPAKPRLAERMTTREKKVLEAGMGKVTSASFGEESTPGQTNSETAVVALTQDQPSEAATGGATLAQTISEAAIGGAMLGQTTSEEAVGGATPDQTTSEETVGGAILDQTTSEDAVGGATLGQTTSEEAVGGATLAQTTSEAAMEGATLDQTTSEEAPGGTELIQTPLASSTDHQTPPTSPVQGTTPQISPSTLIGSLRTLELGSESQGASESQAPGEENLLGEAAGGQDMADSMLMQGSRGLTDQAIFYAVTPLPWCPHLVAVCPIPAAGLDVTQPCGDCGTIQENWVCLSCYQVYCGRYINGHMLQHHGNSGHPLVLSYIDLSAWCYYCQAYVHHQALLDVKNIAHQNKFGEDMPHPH
Nature of the test: Inhibition of full length human recombinant N-terminal GST-tagged HDAC6 (1 to 1215 residues) expressed in sf9 cells preincubated with enzyme followed by fluorogenic Arg-His-Lys-Lys(Ac)-AMC substrate addition measured after 2 hrs by fluorescence assay.

Test [2] deals with T2, Tyrosine-protein kinase JAK2 (Homo sapiens, UniProt O60674). The experiment in a line: Inhibition of JAK2 (unknown origin) preincubated for 20 mins followed by [33P]ATP addition measured after 120 mins by Hotspot assay.
Test [3] in a line: Antiproliferative activity against human MDA-MB-231 cells after 72 hrs by MTT assay. Format: functional, cell-based. The following applies: MDA-MB-231, 72 h.
Test [4] can be described thus: Antiproliferative activity against human PC3 cells after 72 hrs by MTT assay. The test is classed as functional, cell-based. As to conditions: PC-3, 72 h. (Tetrazolium assays rely on reduction of a dye to a coloured formazan, in cell work by metabolically active cells.)
The nature of test [5]: Antiproliferative activity against human HL60 cells. The test is classed as functional, cell-based. As to conditions: HL-60.
The next test can be described thus: cells. The test is classed as functional, cell-based. As to conditions: Homo sapiens, HEL 92.1.7, 36 h.
Test [6] is described as follows: Antiproliferative activity against human Jurkat cells. Format: functional, cell-based.
For test [7], the target named is T2, Tyrosine-protein kinase JAK2. The experiment in a line: Inhibition of JAK2 (unknown origin).
The nature of test [8]: Antiproliferative activity against human HCT116 cells after 72 hrs by MTT assay. The test is classed as functional, cell-based. The following applies: HCT-116, 72 h. In a few lines: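 MTT viability after 72 h exposure. Cells seeded at 2500/well and left 24 h before compound addition; DMSO at 0.5% v/v final. MTT added in FBS-free medium for 3 h at 37 °C, formazan dissolved in DMSO, absorbance read at 570 nm. IC50 from a sigmoidal fit of % viability vs log concentration; triplicates on separate occasions using two different stock solutions.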

Test [9] in a line: Antiproliferative activity against human MCF7 cells after 72 hrs by MTT assay. The test is classed as functional, cell-based. The following applies: MCF7, 72 h.
Test [10] in a line: Antiproliferative activity against human OPM2 cells after 48 hrs by CellTiter-Glo assay. The following applies: OPM-2, 48 h. The test is classed as functional, cell-based. In a few lines:
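OPM2 grown in RPMI 1640 with 10% FBS and penicillin/streptomycin at 37 °C, 5% CO2. Treated at 25,000 cells/well in triplicate for 48 h. Viability read by CellTiter-Glo luminescence. IC50 taken from a sigmoidal fit of % viability vs log concentration.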
Background: ATP-based viability assays read luminescence as a measure of living cells.

The next test addresses Histone deacetylase 1 (Homo sapiens, UniProt Q13547). Nature of the test: Inhibition of full length human recombinant C-terminal FLAG/His-tagged HDAC1 (1 to 482 residues) expressed in sf21 cells preincubated with enzyme followed by fluorogenic Arg-His-Lys-Lys(Ac)-AMC substrate addition measured after 2 hrs by fluorescence assay.

We go through 21 compounds from ChEMBL document CHEMBL3877241 (J Med Chem, 2016).

The structures appear in SMILES notation.

T2 sequence (O60674 whole entry): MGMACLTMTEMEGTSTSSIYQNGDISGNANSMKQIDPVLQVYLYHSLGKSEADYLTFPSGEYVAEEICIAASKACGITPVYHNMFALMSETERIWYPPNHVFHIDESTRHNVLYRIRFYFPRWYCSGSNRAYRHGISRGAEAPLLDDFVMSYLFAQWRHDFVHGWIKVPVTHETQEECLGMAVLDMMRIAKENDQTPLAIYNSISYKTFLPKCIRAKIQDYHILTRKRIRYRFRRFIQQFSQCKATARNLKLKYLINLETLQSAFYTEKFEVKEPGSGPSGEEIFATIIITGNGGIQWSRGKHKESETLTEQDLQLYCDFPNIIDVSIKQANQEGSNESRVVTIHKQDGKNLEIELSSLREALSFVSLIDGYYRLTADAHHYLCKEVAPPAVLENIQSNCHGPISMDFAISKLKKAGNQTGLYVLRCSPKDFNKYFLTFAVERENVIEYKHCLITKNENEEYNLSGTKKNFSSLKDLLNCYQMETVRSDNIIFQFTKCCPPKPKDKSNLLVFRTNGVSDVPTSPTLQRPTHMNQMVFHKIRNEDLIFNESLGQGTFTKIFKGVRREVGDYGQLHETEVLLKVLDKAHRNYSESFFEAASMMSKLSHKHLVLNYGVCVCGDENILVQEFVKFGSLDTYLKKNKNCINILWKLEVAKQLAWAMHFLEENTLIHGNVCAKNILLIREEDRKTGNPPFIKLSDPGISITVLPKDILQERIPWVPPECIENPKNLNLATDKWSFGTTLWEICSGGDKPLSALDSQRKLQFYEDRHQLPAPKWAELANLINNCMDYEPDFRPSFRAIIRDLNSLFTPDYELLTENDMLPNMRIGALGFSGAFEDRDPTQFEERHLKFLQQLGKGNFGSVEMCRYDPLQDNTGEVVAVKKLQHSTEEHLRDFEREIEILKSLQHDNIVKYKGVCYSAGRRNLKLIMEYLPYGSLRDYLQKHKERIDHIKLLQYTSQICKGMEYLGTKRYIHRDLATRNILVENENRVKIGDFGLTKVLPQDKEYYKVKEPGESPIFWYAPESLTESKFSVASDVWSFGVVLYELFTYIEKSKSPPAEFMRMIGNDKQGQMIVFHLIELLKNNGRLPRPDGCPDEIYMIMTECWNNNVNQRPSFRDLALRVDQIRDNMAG
Chain of Histone deacetylase 1 (Q13547 whole entry, the tested form may be a part): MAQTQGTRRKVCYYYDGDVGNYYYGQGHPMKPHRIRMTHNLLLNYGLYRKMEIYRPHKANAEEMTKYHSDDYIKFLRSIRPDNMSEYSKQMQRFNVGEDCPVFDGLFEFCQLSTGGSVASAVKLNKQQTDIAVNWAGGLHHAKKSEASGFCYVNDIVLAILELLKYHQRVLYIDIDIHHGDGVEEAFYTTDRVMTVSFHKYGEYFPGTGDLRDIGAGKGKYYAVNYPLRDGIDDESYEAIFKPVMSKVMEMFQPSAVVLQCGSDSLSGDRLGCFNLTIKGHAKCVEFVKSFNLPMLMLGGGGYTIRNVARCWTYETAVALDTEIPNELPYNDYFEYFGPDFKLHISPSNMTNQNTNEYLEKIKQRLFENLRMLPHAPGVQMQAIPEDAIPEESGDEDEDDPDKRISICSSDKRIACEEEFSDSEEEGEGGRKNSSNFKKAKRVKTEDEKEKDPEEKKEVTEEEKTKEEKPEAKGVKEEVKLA

The term IC50 denotes the concentration that gives 50% inhibition. Take `O=C(O)c1ccc(NCCOc2ccc3cc2COC/C=C/COCc2cccc(c2)-c2ccnc(n2)N3)cc1`: the 50% inhibitory concentration (IC50) in test [1] is 64 µM; in test [2], less than 0.039 µM; in [3] it was 46 µM.
With `O=C(CCCCCC(=O)Nc1ccc(NCCOc2ccc3cc2COC/C=C/COCc2cccc(c2)-c2ccnc(n2)N3)cc1)NO`, the IC50 in test [1] was 0.0025 µM; in test [2], 0.0069 µM; in [4], greater than 100 µM; in test [5], greater than 4 µM; in the test “cells”, greater than 2 µM; in test [6], greater than 4 µM.
As for `O=C(O)CCCCCCCOc1ccc2cc1COC/C=C/COCc1cccc(c1)-c1ccnc(n1)N2`, the IC50 was 10 µM in test [1]; less than 0.039 µM in [7]; 17.1 µM in test [3]; 8.04 µM in [8]; 22.8 µM in test [4]; 27.7 µM in test [9].
As to `O=C(CCCCCCC(=O)Nc1ccc(NCCOc2ccc3cc2COC/C=C/COCc2cccc(c2)-c2ccnc(n2)N3)cc1)NO`, the IC50 in test [1] is 0.0023 µM; in test [2] it was 0.03 µM; in [3], 3.43 µM; in test [4], greater than 100 µM; in [5], greater than 4 µM; in “cells”, greater than 2 µM. Further, in [6], the IC50 is greater than 4 µM.
Regarding `O=C(O)C1CCN(CCOc2ccc3cc2COC/C=C/COCc2cccc(c2)-c2ccnc(n2)N3)CC1`, the concentration for half-maximal inhibition (IC50) in test [1] was greater than 100 µM; in test [7], less than 0.039 µM; in test [3], 10.7 µM; in test [8], 8.2 µM.
As for `O=C(O)CCCOc1ccc2cc1COC/C=C/COCc1cccc(c1)-c1ccnc(n1)N2`, the values for the IC50 in test [2], in test [3] and in test [8] were 0.047 µM, 53.5 µM and 124 µM, respectively.
Consider `O=C(O)c1cccc(NCCOc2ccc3cc2COC/C=C/COCc2cccc(c2)-c2ccnc(n2)N3)c1`, for which the concentration for half-maximal inhibition (IC50) in [1] was 53 µM; in [7], less than 0.039 µM; in [3] it was 21.4 µM; in [8], 59.2 µM.
For `O=C(NO)C1CCN(CCOc2ccc3cc2COC/C=C/COCc2cccc(c2)-c2ccnc(n2)N3)CC1`, the half-maximal inhibitory concentration (IC50) came to 0.899 µM in test [1]; 0.00097 µM in [2]; 3.41 µM in test [3]; 1.2 µM in [8]; 2.79 µM in [4]; 1.68 µM in test [9].
On to `O=C(CCCCCCC(=O)Nc1ccccc1)NO` [VORINOSTAT], for which the values for the half-inhibitory concentration (IC50) in test [8], in test [5] and in [10] were 1.85 µM, 2.28 µM and 2.91 µM, respectively.
Take `O=C(O)CCCCCCOc1ccc2cc1COC/C=C/COCc1cccc(c1)-c1ccnc(n1)N2`: the 50% inhibitory concentration (IC50) in [1] came out at 2.8 µM; in test [2] it was 0.00257 µM; in test [3], 12 µM; in [8] it was 6.06 µM; in test [4] it was 8.76 µM; in test [9], 20 µM.
As to `O=C(CCCCOc1ccc2cc1COC/C=C/COCc1cccc(c1)-c1ccnc(n1)N2)NO`, the IC50 on Histone deacetylase 1 is 3.09 µM; in [1], 0.107 µM; in test [2], 0.00245 µM; in [3] it was 12.7 µM; in test [8], 1.41 µM; in test [4], 10.1 µM. In [9], this compound had an IC50 of 7.87 µM.
For `O=C(O)CCCCCCC(=O)Nc1ccc(NCCOc2ccc3cc2COC/C=C/COCc2cccc(c2)-c2ccnc(n2)N3)cc1`, the 50% inhibitory concentration (IC50) was determined as 2.6 µM in test [1], 0.00231 µM in test [2] and 2.7 µM in test [8].
For the compound `O=C(NO)c1ccc(OCCOc2ccc3cc2COC/C=C/COCc2cccc(c2)-c2ccnc(n2)N3)cc1`, the 50% inhibitory concentration (IC50) in test [1] worked out at 0.066 µM; in test [2] it was 0.00127 µM; in [4], 1.6 µM.
Take `CN1CCc2c(c3ccccc3n2Cc2ccc(C(=O)NO)cc2)C1` [TUBASTATIN A]: the IC50 in [3] is 10.4 µM; in test [8] it was 2 µM; in test [4] it was 8.6 µM; in test [9], 3.7 µM; in [5] it was greater than 4 µM; in “cells”, greater than 2 µM. In test [6], this compound had a concentration for half-maximal inhibition (IC50) greater than 4 µM.
For the compound `O=C(O)CCCCCOc1ccc2cc1COC/C=C/COCc1cccc(c1)-c1ccnc(n1)N2`, the IC50 in [1] was 45 µM; in [7], less than 0.039 µM; in test [3], 19.9 µM; in test [8], 41 µM.
Regarding `O=C(CCCOc1ccc2cc1COC/C=C/COCc1cccc(c1)-c1ccnc(n1)N2)NO`, the IC50 on Histone deacetylase 1 was 2.4 µM; in [1], 0.51 µM; in test [3], 5.91 µM; in [8], 3.64 µM; in test [4], 4.61 µM; in [9] it was 2.78 µM.
As to `O=C(NO)c1cccc(NCCOc2ccc3cc2COC/C=C/COCc2cccc(c2)-c2ccnc(n2)N3)c1`, the IC50 is 2.9 µM in test [1]; 0.009 µM in test [2]; greater than 50 µM in [3]; 2.01 µM in test [8]; greater than 100 µM in [4].
With `O=C(CCCCCOc1ccc2cc1COC/C=C/COCc1cccc(c1)-c1ccnc(n1)N2)NO`, the half-maximal inhibitory concentration (IC50) amounted to 4.07 µM on Histone deacetylase 1; 0.028 µM in test [1]; 0.0043 µM in [2]; 8.07 µM in [3]; 2.56 µM in test [8]; 8.11 µM in test [4]. The concentration for half-maximal inhibition (IC50) in test [9] was 4.81 µM; in test [5], greater than 4 µM; in “cells” it was greater than 2 µM; in test [6], 2.9 µM.
Consider `O=C(O)c1ccc(OCCOc2ccc3cc2COC/C=C/COCc2cccc(c2)-c2ccnc(n2)N3)cc1`, for which the 50% inhibitory concentration (IC50) is greater than 100 µM in [1], less than 0.039 µM in test [7], 54.2 µM in test [3] and 29.7 µM in test [8].
On to `O=C(NO)c1ccc(NCCOc2ccc3cc2COC/C=C/COCc2cccc(c2)-c2ccnc(n2)N3)cc1`, for which the IC50 was found to be 0.395 µM in test [1]; 0.00171 µM in test [2]; 8.69 µM in test [3]; 3.2 µM in test [8]; 4.58 µM in test [4]; 3.84 µM in test [9].
For `O=C(O)CCCCOc1ccc2cc1COC/C=C/COCc1cccc(c1)-c1ccnc(n1)N2`, the results for the half-inhibitory concentration (IC50) in [7], in [3] and in test [8] were less than 0.039 µM, 25.9 µM and 36 µM, respectively.
